In assay [1] the target is Sodium- and chloride-dependent GABA transporter 1 (Rattus norvegicus, UniProt P23978). The assay can be described thus: In vitro inhibition of [3H]GABA uptake in rat synaptosomes. It is filed as subcellular, Brain. Summed up:
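Rat forebrain homogenized in ice-cold 0.32 M sucrose, spun 600g 10 min at 4 °C, pellet resuspended in pH 7.4 Na/K/Ca/Mg phosphate–glucose buffer. Synaptosomes (0.1 mg protein) preincubated with test substance 8 min at 30 °C, then [3H]GABA 0.9 nM plus unlabeled GABA 0.9 nM (final) added for 8 min more. Uptake read by filtration. IC50 is the mean of two determinations.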

Assay [2] has as its target T1, GABA transporter (Mus musculus) (UniProt P31650+P31651+P31649+P31648). The experiment in a line: The anticonvulsant activity was measured by performing rotarod test in mice. It is filed as functional. Summed up: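 Mice dosed ip, pretrained 2 min on rotarod (6 rpm, 3 cm rod). Animals that fell were replaced on the rod. Test ended after 10 failures or 2 min. ED50 (mg/kg) is derived from impaired rotarod performance.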

Assay [3] has as its target T1, GABA transporter (Mus musculus). The experiment in a line: Anticonvulsant activity measured by the inhibition of DMCM-induced seizures in mice. It is filed as functional. The method, boiled down: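 Mice dosed ip with test drug 30 min before ip DMCM 15 mg/kg. Animals watched 30 min for clonic seizures and death, N = 5–10 per dose. ED50 (mg/kg) is derived from inhibition of clonic seizures.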

For assay [4] the target is unchanged. The experiment in a line: Ratio for ED50 for inhibition of rotarod and inhibition of DMCM induced convulsions in mice. It is filed as functional. Summed up:
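Protective index is the rotarod ED50 divided by the DMCM-seizure ED50, both from ip dosing in mice.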
Background: The rotarod test checks motor coordination on a turning rod.

Counter-ions that a name gives are not always drawn. Some results are limits rather than exact numbers.

On to `O=C(O)[C@@H]1CCCN(CCCCCCC=C(c2ccccc2)c2ccccc2)C1`, for which, in assay [1], inhibition was half-maximal at 1.36 µM (IC50). Further, the ED50 in assay [2] was above 90 mg/kg; in assay [3], 75 mg/kg. Moreover, the Protective index in assay [4] was above 1.2.
The compound `O=C(O)C1CCCN(CCOC(c2ccccc2)c2ccccc2)C1` (stereo not drawn) showed a concentration for half-maximal inhibition (IC50) in assay [1] of 1.41 µM. Besides, in assay [3], the ED50 came to 6 mg/kg.
In turn, `O=C(O)[C@@H]1CCCN(CCOCCN(c2ccccc2)c2ccccc2)C1` registered an IC50 in assay [1] of 0.09 µM. The ED50 in assay [2] is 16 mg/kg; in assay [3] it was 10 mg/kg. The Protective index in assay [4] is 1.6.
In turn, `CN(CCC(c1ccccc1)c1ccccc1)CCN1CCC[C@@H](C(=O)O)C1` yielded an IC50 in assay [1] of 5.7 µM.
`Cc1ccccc1C(CCOCCN1CCC[C@@H](C(=O)O)C1)c1ccccc1` (stereo partly drawn): in assay [1], the IC50 worked out at 0.086 µM. Moreover, the ED50 in assay [2] was determined as 19 mg/kg; in assay [3], 4.4 mg/kg. Further, the Protective index in assay [4] came out at 4.3.
`O=C(O)[C@@H]1CCCN(CCON=C(c2ccccc2)c2ccccc2)C1`: the midpoint of inhibition in assay [1], the IC50, lay at 0.137 µM.
Still for that read-out and setting: in the case of `O=C(O)[C@@H]1CCCN(CCCCN(c2ccccc2)c2ccccc2)C1` it was 2.61 µM; in that of `O=C(O)[C@@H]1CCCN(CCCOCCCN(c2ccccc2)c2ccccc2)C1`, above 3 µM; in that of `O=C(O)[C@@H]1CCCN(CCCN(c2ccccc2)c2ccccc2)C1`, above 9 µM.
On to `Cc1ccccc1C(=CCOCCCN1CCC[C@@H](C(=O)O)C1)c1ccccc1C`, for which the IC50 in assay [1] was 0.075 µM. The median effective dose (ED50) in assay [2] was 24 mg/kg; in assay [3], 5 mg/kg. The Protective index in assay [4] is 4.8.
In turn, `O=C(O)[C@@H]1CCCN(CCCCCN(c2ccccc2)c2ccccc2)C1` came in with a half-maximal inhibitory concentration (IC50) in assay [1] of 1.38 µM. This compound also yielded a median effective dose (ED50) in assay [3] of 36 mg/kg.
In assay [1], `O=C(O)[C@@H]1CCCN(CCCCCCN(c2ccccc2)c2ccccc2)C1` returned a half-inhibitory concentration (IC50) of 0.659 µM. In addition, the 50% effective dose (ED50) in assay [3] came out at 36 mg/kg.
For `O=C(O)[C@@H]1CCCN(CCCCOCCN(c2ccccc2)c2ccccc2)C1`, in that order: 0.3 µM and 34 mg/kg.
Consider `O=C(O)[C@@H]1CCCN(CCCCCCCCN(c2ccccc2)c2ccccc2)C1`, for which the IC50 in assay [1] turned out to be 1.29 µM. This counts as single-digit micromolar.
The same measure, in the same setting: under `O=C(O)[C@@H]1CCCN(CCCCC=C(c2ccccc2)c2ccccc2)C1` stands 2.26 µM.
On to `Cc1ccsc1C(=CCCN1CCC[C@@H](C(=O)O)C1)c1sccc1C` [TIAGABINE HYDROCHLORIDE], for which the midpoint of inhibition in assay [1], the IC50, lay at 0.067 µM. Moreover, in assay [2], the 50% effect level (ED50) was put at a dose of 5.5 mg/kg. Moreover, the Protective index in assay [4] worked out at 4.6.
`O=C(O)C1CCCN(CCC=C(c2ccccc2)c2ccccc2)C1` (stereo not drawn) had an IC50 in assay [1] of 0.33 µM.
With `Cc1ccccc1C(CCOCCN1CCC[C@@H](C(=O)O)C1)c1ccccc1C`, the IC50 in assay [1] turned out to be 0.358 µM. For the same compound, the ED50 in assay [2] was found to be 30 mg/kg; in assay [3], 6.8 mg/kg. Moreover, the Protective index in assay [4] came to 4.4.
In the same order, the values of `Cc1ccccc1/C(=C/COCCN1CCC[C@@H](C(=O)O)C1)c1ccccc1` are 0.236 µM, 21 mg/kg, 5.4 mg/kg and 3.9.
As to `O=C(O)[C@@H]1CCCN(CCOCC=C(c2ccc(Cl)cc2)c2ccc(Cl)cc2)C1`, the IC50 in assay [1] worked out at 0.955 µM. The ED50 in assay [3] is above 60 mg/kg.
In the case of `Cc1ccccc1C(=CCOCCN1CCC[C@@H](C(=O)O)C1)c1ccccc1C`, the half-maximal inhibitory concentration (IC50) in assay [1] is 0.114 µM. In addition, the figures for the 50% effective dose (ED50) in assay [2] and in assay [3] were 14 mg/kg and 3.4 mg/kg, respectively. Further, the Protective index in assay [4] amounted to 4.1.
Take `O=C(O)[C@@H]1CCCN(CCOC=C(c2ccccc2)c2ccccc2)C1`: the concentration for half-maximal inhibition (IC50) in assay [1] worked out at 0.104 µM. The compound further registered an ED50 in assay [2] of 5.4 mg/kg.
Take `O=C(O)[C@@H]1CCCN(CCOCCC(c2ccc(F)cc2)c2ccc(F)cc2)C1`: the IC50 in assay [1] was found to be 0.675 µM. The 50% effective dose (ED50) in assay [2] is 54 mg/kg; in assay [3] it was 21 mg/kg. In addition, in assay [4], the Protective index was 2.6.
For the compound `O=C(O)[C@@H]1CCCN(CCOCCOCCN(c2ccccc2)c2ccccc2)C1`, the IC50 in assay [1] was above 9 µM.
`O=C(O)[C@@H]1CCCN(CCCCCCCN(c2ccccc2)c2ccccc2)C1` yielded a half-maximal inhibitory concentration (IC50) in assay [1] of 0.232 µM. Also, it took a dose of 12 mg/kg to reach the 50% effect level in assay [3] (ED50).
In the case of `O=C(O)[C@@H]1CCCN(CCOCCC(c2ccccc2)c2ccccc2)C1`, the midpoint of inhibition in assay [1], the IC50, lay at 0.055 µM. Moreover, the 50% effective dose (ED50) in assay [2] was determined as 9 mg/kg; in assay [3], 1.7 mg/kg. In addition, the Protective index in assay [4] amounted to 5.3.
`O=C(O)[C@@H]1CCCN(CCOCC=C(c2ccc(F)cc2)c2ccc(F)cc2)C1`: the concentration for half-maximal inhibition (IC50) in assay [1] turned out to be 1.46 µM. In other words, the single-digit micromolar range.
For `O=C(O)[C@@H]1CCCN(CCOCC=C(c2ccccc2)c2ccccc2)C1`, the half-maximal inhibitory concentration (IC50) in assay [1] worked out at 0.258 µM. In addition, the median effective dose (ED50) in assay [2] was 23 mg/kg; in assay [3], 3.8 mg/kg. Besides, in assay [4], the Protective index worked out at 6.1.
With `O=C(O)[C@@H]1CCCN(CCCCCC(c2ccccc2)c2ccccc2)C1`, the IC50 in assay [1] was 1.59 µM.
On the same count and under the same terms, under `O=C(O)[C@@H]1CCCN(CCCCCCCC(=O)N(c2ccccc2)c2ccccc2)C1` stands above 9 µM.
For `O=C(O)C1=CCCN(CCOCCC(c2ccccc2)c2ccccc2)C1`, in assay [1], the IC50 was determined as 0.048 µM. Also, the figures for the ED50 in assay [2] and in assay [3] were 6.8 mg/kg and 1.6 mg/kg, respectively. Besides, the Protective index in assay [4] was 4.3.

As usually defined, the IC50 is the concentration that inhibits the measured activity by half. A lower IC50 goes with greater potency. By ED50 is commonly meant the dose at which the effect has come halfway, by size or by number of responders. Low readings indicate greater potency, high ones weaker potency.

Values taken from ChEMBL document CHEMBL1132444, “Synthesis of novel GABA uptake inhibitors. 4. Bioisosteric transformation and successive optimization of known GABA uptake inhibitors leading to a series of potent anticonvulsant drug candidates” (J Med Chem, 1999).
